Assay outcomes: PubChem BioAssay, Broad Institute
Hits are enriched below; roughly 1.2% of the tested compounds scored in any of these assays.
CAL PDZ FP-1: blocks peptide binding to the human CAL PDZ domain. Q9HD26. purified CAL PDZ, TMR-peptide fluorescence polarization, 1 h. inhibition, % at 24.9 µM. 300,000 tested, 0.92% active. AID 602252;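 active = mean inhibition of at least 30% with at least half of replicates also reaching 30%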;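 also: 0% = DMSO neutral control and 100% = excess unlabeled competitor peptide PRC23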
ARNT TACC3 PPI: ARNT/TACC3 interaction disruption | Q9Y6A5 | AlphaScreen His-ARNT PAS-B/GST-TACC3 binding, luminescence; TACC3 fragment carries E629A point mutation | 390,000 tested, 0.66% active | inhibition, % at 9.99 µM;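 active = mean inhibition of replicates at least 50% and at least half of replicates each reaching 50%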;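 also: 0% = complete ARNT plus TACC3 wells and 100% = ARNT alone without TACC3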
CAL PDZ FP-2: human CAL PDZ-peptide interaction inhibition. Q9HD26. purified CAL PDZ, TMR-peptide fluorescence polarization, 1 h. inhibition, % at 20 µM. 330,000 tested, 0.02% active;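 active = highest replicate inhibition of at least 40%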;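 also: plate controls were DMSO neutral control wells for no effect and unlabeled competitor peptide control wells for full effect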
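Material – purified CerCALP PDZ construct · Detection – FP readout, S and P plane fluorescence · Measure – percent inhibition from loss of millipolarization · Controls – unlabelled peptide for full inhibition, DMSO wells as neutral · Probe or stimulus – TMR-labelled reporter peptide T*-PRC34 bound in PDZ groove · Times – 1 h at RT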
Active calls of the source: *; x = no result given; + = active, no number.

SMILES | CAL PDZ FP-1 | ARNT TACC3 PPI | CAL PDZ FP-2
Cc1cn(CC(=O)NCCc2ccccn2)c(=O)[nH]c1=O | 1.2 | -2.1 | 0.4
c1ccc(-n2nnnc2SCc2ccccn2)cc1 | -1.0 | -9.1 | -1.8
O=C(CSCc1ccc(Cl)cc1)Nc1ccc(O)cc1C(=O)O | 3.5 | 46.5* | -0.4
Cc1ccoc1C(=O)NCCNC(=O)c1occc1C | -7.1 | -5.4 | -2.2
NC(=S)N/N=C/c1ccccc1OC(=O)c1cc2ccccc2oc1=O | -6.8 | 50.9* | -1.8
C[C@H](CO)N1C[C@H](C)[C@@H](CN(C)C(=O)CN(C)C)Oc2ncc(-c3ccc(F)cc3)cc2C1=O | x | 0.6 | x
O=C(CNC(=O)c1cccc([N+](=O)[O-])c1)NC1CCCc2ccccc21 (stereo not drawn) | 35.4* | x | -0.9
CCOc1ccc2nc(SCC(=O)c3ccc(C)s3)sc2c1 | -1.7 | x | -3.1
CCNc1nc(NCC)nc(OCCOC(=O)Nc2ccccc2)n1 | x | 7.7 | -1.2
Cn1c(SSc2ccc(-c3cccnc3)n2C)ccc1-c1cccnc1 | -3.9 | 17.1* | -0.7
CC(C)CCN1CC(=O)N2[C@@H](Cc3c([nH]c4ccccc34)C2(C)C)C1=O | 61.4* | -2.0 | -0.2
CCOc1ccc(N(Cc2ccc(OC)cc2)C(=O)c2ccco2)cc1 | -0.5 | 2.1 | -1.2
CCC(=O)N1[C@@H]2CN(C(=O)Nc3cccc(Cl)c3)c3ccccc3[C@@H]2[C@@H]1CO | x | -1.6 | x
Cc1cccc(C(=O)NCc2nnc(SCC(=O)NC(C)c3ccccc3)n2C)c1 (stereo not drawn) | -2.4 | 3.3 | 0.2
S=C(N/N=C/c1ccc(Br)cc1)N1CCCCC1 | -2.1 | 37.9* | 1.0
COc1ccc(NC(=O)CCNS(=O)(=O)c2ccc3c(c2)CC(C)N3C(=O)C2CC2)cc1 (stereo not drawn) | 33.8* | -1.2 | -0.2
Cc1cn(CC(=O)NCc2ccccn2)c(=O)[nH]c1=O | + | -4.9 | -0.2
COc1ccc(-n2cc(C(=O)c3cc(Cl)ccc3O)cc(C#N)c2=O)cc1 | -3.5 | 3.6 | -0.9
CC(C)NC(=O)N(C)C[C@@H]1Oc2ccc(NS(C)(=O)=O)cc2CC(=O)N([C@H](C)CO)C[C@@H]1C | x | -8.0 | x
Cc1ccc(S(=O)(=O)Nc2ccc3c(c2)CC(=O)N([C@H](C)CO)C[C@@H](C)[C@H](CN(C)S(=O)(=O)c2ccc(F)cc2)O3)cc1 | x | -1.0 | x
COc1cc([N+](=O)[O-])cc(/C=N/NC(=O)C(O)(c2ccccc2)c2ccccc2)c1O | -2.9 | 29.6 | -0.2
CCc1ccc(OCC(=O)N2CCc3ccccc32)cc1 | 37.8* | -2.2 | -0.8
CNC(=O)COC(=O)c1cc(-c2ccco2)nc2ccccc12 | 47.5* | 1.7 | -0.6
CC(=O)CSc1nc2c(c(=O)[nH]c(=O)n2C)n1Cc1cccc(Br)c1 | 57.3* | -2.2 | -0.7
O=C(OCC(=O)N1CCCc2ccccc21)c1cc(S(=O)(=O)N2CCOCC2)ccc1F | -2.9 | -3.1 | -0.8
SMILES | CAL PDZ FP-1 | ARNT TACC3 PPI | CAL PDZ FP-2
CO[C@@H]1CN(C)C(=O)c2ccc(NC(=O)C3CCCCC3)cc2OC[C@H](C)N(C(=O)c2ccccc2)C[C@@H]1C | x | 4.8 | x
Cc1[nH][nH]c(=O)c1C(c1c(C)[nH][nH]c1=O)c1cn(C)c2ccccc12 | 5.6 | 36.1 | -0.2
Cc1ccc(S(=O)(=O)NCC(=O)OCC(=O)NC(=O)NC2CCCC2)cc1 | 72.5* | -2.7 | 0.8
O=C(Nc1ccc(C(=O)N2CCCC2)cc1)C1CCCCC1 | -4.6 | -6.2 | -0.4
O=C(COC(=O)C1CCC(N2C(=O)C3C4CCC(C4)C3C2=O)CC1)c1ccc(F)cc1 (stereo not drawn) | 79.0* | 5.7 | -0.3
COCC(=O)Nc1ccc2c(c1)OC[C@@H](C)N(C(=O)Cc1ccccn1)C[C@H](C)[C@@H](OC)CN(C)C2=O | x | 7.1 | x
C[C@@H]1CN([C@H](C)CO)S(=O)(=O)c2ccc(-c3ccncc3)cc2O[C@H]1CN(C)C(=O)CN(C)C | x | 7.9 | x
O=C(O)c1cc(N=Nc2c(O)ccc3ccccc23)cc(C(=O)O)c1 | 6.4 | x | -3.8
C/C=C/c1ccc([C@H]2[C@@H](CNC(=O)c3ccccn3)N(C(=O)CC)[C@H]2CO)cc1 | x | -6.9 | x
C[C@H](CO)N1C[C@H](C)[C@H](CN(C)S(=O)(=O)c2cn(C)cn2)OCCCC[C@H](C)Oc2ccc(NS(=O)(=O)c3ccc(Cl)cc3)cc2C1=O | x | -32.4 | x
CCOC(=O)c1csc(Nc2nc3ccc(F)cc3s2)n1 | 39.3* | -12.0 | 0.1
Cc1ccc(C(=O)N[C@H](C(=O)OCc2nnc(-c3ccccc3)o2)C(C)C)cc1 | 49.9* | -3.4 | 0.3
Cc1noc(C)c1NC(=O)Nc1cccc2c1O[C@H](CN(C)S(=O)(=O)c1cn(C)cn1)[C@H](C)CN([C@H](C)CO)C2=O | x | 9.7 | x
O=C(Nc1ccc2c(c1)[C@@H]1C[C@@H](CC(=O)N3CCCCC3)O[C@@H](CO)[C@@H]1O2)c1ccc2c(c1)OCO2 | x | 1.1 | x
COc1cc([N+](=O)[O-])cc(/C=N\NC(=O)C2COc3ccccc3O2)c1O (stereo not drawn) | -3.1 | 71.6* | -0.6
Cc1cccc(N(CC(=O)NC2CCCCC2)C(=O)CCCC(=O)Nc2ccccn2)c1 | 74.0* | -2.5 | -0.8
Cc1ccc(S(=O)(=O)Nc2ccc3c(c2)C(=O)N([C@H](C)CO)C[C@@H](C)[C@H](CN(C)Cc2ccccc2)OCCCC[C@@H](C)O3)cc1 | x | 3.9 | x
Cc1cccc(C)c1OCC(=O)N(Cc1ccc(N(C)C)cc1)C1CCS(=O)(=O)C1 (stereo not drawn) | 76.4* | 6.8 | 0.2
COc1cc(CCNC2=CC(=O)c3ncccc3C2=O)ccc1O | -2.8 | 37.1* | 0.4
COC(=O)c1ccccc1NC1=C/C(=N\S(=O)(=O)c2cccs2)c2ccccc2C1=O | x | 4.2 | 1.1
C[C@@H]1CN([C@H](C)CO)C(=O)c2cc(C#CC3CC3)cnc2O[C@@H]1CN(C)C(=O)c1ccccc1 | x | 7.8 | x
COc1cccc(-c2ccc3n(c2=O)C[C@H]2[C@H](CO)[C@@H](C(=O)N4CCOCC4)N[C@@H]32)c1 | x | 21.1 | x
CNC(=O)C[C@@H]1CC[C@@H]2[C@@H](COc3ccc(NC(=O)Nc4ccc(Cl)cc4)cc3C(=O)N2C)O1 | x | 8.3 | x
C[C@@H]1CN([C@@H](C)CO)C(=O)c2cc(NS(=O)(=O)c3cn(C)cn3)ccc2O[C@H]1CN(C)S(=O)(=O)c1cccs1 | x | 0.7 | x
CN(C)CCOC(=O)c1sc2ccccc2c1Cl | 83.7* | -4.5 | -0.4
SMILES | CAL PDZ FP-1 | ARNT TACC3 PPI | CAL PDZ FP-2
O=C(CNC(=O)C1COc2ccccc2O1)N/N=C/c1ccc(O)cc1O (stereo not drawn) | -5.4 | 93.9* | -2.3
CS(=O)(=O)c1ccccc1-c1nnc(NC(=O)c2ccc(S(=O)(=O)N3CCCC3)cc2)o1 | -1.8 | 29.0 | -1.0
Cc1ccc(C(=O)CSc2nnc(-c3ccccc3N)n2C)cc1 | 36.8* | 1.1 | x
C[C@@H]1CN([C@H](C)CO)C(=O)c2cc(-c3cccc(C#N)c3)cnc2O[C@H]1CN(C)C(=O)c1cnccn1 | x | 15.0 | x
CO[C@@H]1CN(C)C(=O)c2cc(NC(=O)Nc3cccc(Cl)c3)ccc2OC[C@H](C)NC[C@@H]1C | x | -1.8 | x
COc1ccccc1-c1ccc2c(c1)O[C@H](CN(C)C)[C@@H](C)CN([C@@H](C)CO)S2(=O)=O | x | -2.3 | x
COc1cccc(NC(=O)C(NC2CCCC2)c2ccccc2)c1 (stereo not drawn) | -3.3 | 2.7 | 0.1
Cc1noc(C)c1S(=O)(=O)N(C)C[C@@H]1OCCCC[C@H](C)Oc2ccc(NS(=O)(=O)c3ccc(Cl)cc3)cc2C(=O)N([C@H](C)CO)C[C@@H]1C | x | -11.2 | x
C[C@H]1CN([C@@H](C)CO)C(=O)Cc2cc(NC(=O)CCC(F)(F)F)ccc2O[C@@H]1CN(C)S(=O)(=O)c1cn(C)cn1 | x | -4.5 | x
